Laboratory results taken from article PMC10131263 (Chemical & Biomedical Imaging, 2023).

How the values were obtained:
MMP-13 expressing SFs = assay: Fluorescence microscopy of beacon uptake and activation, SFs; type: cell-based, human; settings: 2.5 μM, 24 h incubation, fluorescence microscopy Cy5 channel
Procedure, shortened: (§1)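 Cells (patient-derived SFs or donated HUVECs) seeded at 5 × 10^3 per well in 8-chamber slides. After 24 h the medium was changed and test compound added to 2.5 µM final for a further 24 h. Cells washed, fixed in 4% paraformaldehyde for 20 min and mounted with DAPI. Imaged on an inverted microscope: Cy5 620/60 ex, 665 long-pass em; exposure 200 ms for SFs, 1500 ms for HUVECs.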

HUVECs = assay: Fluorescence microscopy of beacon uptake and activation, HUVECs; type: cell-based, human; settings: 2.5 μM, 24 h incubation, fluorescence microscopy Cy5 channel
Procedure, shortened: as §1

Q: Pyro-glgfrvgk-BHQ3 [DPPMMP13B] was tested. Which “Intracellular pyro fluorescence in MMP-13 + SFs” value (MMP-13 expressing SFs) did it give?
A: Its value is “negligible fluorescence”.

Q: What about the “Intracellular pyro fluorescence in HUVECs (negligible MMP-13 expression)” value (HUVECs) of the same substance?
A: Its value is “negligible fluorescence”.
